Data published in ChEMBL document CHEMBL3112521, “Design, synthesis and biological evaluation of (E)-2-(2-arylhydrazinyl)quinoxalines, a promising and potent new class of anticancer agents” (Bioorg Med Chem Lett, 2014).

Legend:
[1] = test system: SF-295; experiment: Cytotoxicity against human SF295 cells assessed as growth inhibition at 5 ug/ml by MTT assay; format: functional; details: read-out: GI
Procedure, shortened: (§1)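 Single-concentration MTT screen at 5 µg/mL across SF-295 (glioblastoma), OVCAR-8 (ovary) and HCT-116 (colon) cells. Read-out is percent growth inhibition, reported with sd.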

[2] = test system: HCT-116; experiment: Cytotoxicity against human HCT116 cells assessed as growth inhibition at 5 ug/ml by MTT assay; format: functional; details: read-out: GI; procedure, shortened: as §1
[3] = test system: OVCAR-8; experiment: Cytotoxicity against human OVCAR8 cells assessed as growth inhibition at 5 ug/ml by MTT assay; format: functional; details: read-out: GI; procedure, shortened: as §1
[4] = test system: HCT-116; experiment: Cytotoxicity against human HCT116 cells assessed as growth inhibition by MTT assay; format: functional, cell-based
Procedure, shortened: (§2)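 Dose-response on HCT-116, OVCAR-8, HL-60 (leukemia) and SF-295 cells, with doxorubicin as positive control. IC50 is taken as the concentration inducing 50% inhibition of cell growth. Data come from three independent experiments, each run in triplicate.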

[5] = test system: OVCAR-8; experiment: Cytotoxicity against human OVCAR8 cells assessed as growth inhibition by MTT assay; format: functional, cell-based; procedure, shortened: as §2
[6] = test system: HL-60; experiment: Cytotoxicity against human HL60 cells assessed as growth inhibition by MTT assay; format: functional, cell-based; procedure, shortened: as §2
[7] = test system: SF-295; experiment: Cytotoxicity against human SF295 cells assessed as growth inhibition by MTT assay; format: functional, cell-based; procedure, shortened: as §2

| Structure (SMILES) | inhibition of growth at 5 µg/mL [1] | inhibition of growth at 5 µg/mL [2] | inhibition of growth at 5 µg/mL [3] | IC50 [4] | IC50 [5] | IC50 [6] | IC50 [7] |
| --- | --- | --- | --- | --- | --- | --- | --- |
| O=[N+]([O-])c1cccc(/C=N/Nc2cnc3ccccc3n2)c1 | 23.4% | 21% | 16.9% | – | – | – | – |
| N#Cc1cccc(/C=N/Nc2cnc3ccccc3n2)c1 | 44.5% | 30.7% | 11.5% | – | – | – | – |
| COc1cc(/C=N/Nc2cnc3ccccc3n2)cc(OC)c1OC | 60.1% | 20.7% | 38.8% | – | – | – | – |
| O=[N+]([O-])c1ccc(/C=N/Nc2cnc3ccccc3n2)cc1 | 27% | 18.6% | 40.6% | – | – | – | – |
| C(=N\Nc1cnc2ccccc2n1)/c1ccccc1 | 3.37% | 18.4% | 34.5% | – | – | – | – |
| Brc1ccccc1/C=N/Nc1cnc2ccccc2n1 | 35.2% | 23.6% | 18% | – | – | – | – |
| Cc1ccc(/C=N/Nc2cnc3ccccc3n2)cc1 | 18.1% | 19.6% | 29% | – | – | – | – |
| Oc1ccc(O)c(/C=N/Nc2cnc3ccccc3n2)c1 | 50.7% | 89.2% | 60.5% | – | – | – | – |
| Clc1ccc(/C=N/Nc2cnc3ccccc3n2)cc1 | 44.5% | 10.2% | 41.7% | – | – | – | – |
| COc1ccc(/C=N/Nc2cnc3ccccc3n2)cc1 | 0.52% | -43.6% | 14.4% | – | – | – | – |
| COc1cccc(OC)c1/C=N/Nc1cnc2ccccc2n1 | 44.7% | 19.4% | 25.1% | – | – | – | – |
| CCOc1ccc(/C=N/Nc2cnc3ccccc3n2)cc1 | 12.3% | 17.6% | 50.3% | – | – | – | – |
| COc1ccc(/C=N/Nc2cnc3ccccc3n2)cc1OC | 16.5% | 22.3% | 17.6% | – | – | – | – |
| O=[N+]([O-])c1ccccc1/C=N/Nc1cnc2ccccc2n1 | 21.9% | 23% | 21.8% | – | – | – | – |
| Cc1ccc(O)c(/C=N/Nc2cnc3ccccc3n2)c1 | 38.4% | 13.7% | 25.4% | – | – | – | – |
| COc1ccc(/C=N/Nc2cnc3ccccc3n2)c(Cl)c1O | 32.4% | 24.5% | 13.8% | – | – | – | – |
| COc1ccc(OC)c(/C=N/Nc2cnc3ccccc3n2)c1 | 44.6% | 0% | 18.5% | – | – | – | – |
| COc1cccc(/C=N/Nc2cnc3ccccc3n2)c1OC | 22.2% | 0% | 0% | – | – | – | – |
| Clc1cccc(Cl)c1/C=N/Nc1cnc2ccccc2n1 | 52% | 71.2% | 53.5% | – | – | – | – |
| Oc1ccc(/C=N/Nc2cnc3ccccc3n2)c(O)c1 | 85.3% | 85.1% | 84.2% | – | – | – | – |
| Cc1ccc(/C=N/Nc2cnc3ccccc3n2)c(O)c1 | 59.9% | 17.4% | 31.5% | – | – | – | – |
| COc1ccc(/C=N/Nc2cnc3ccccc3n2)c(OC)c1 | 46.9% | 12.8% | 7.19% | – | – | – | – |
| Oc1ccc(/C=N/Nc2cnc3ccccc3n2)cc1Cl | 46.6% | 16.2% | 28.8% | – | – | – | – |
| Fc1ccccc1/C=N/Nc1cnc2ccccc2n1 | 12.8% | 7.01% | 0% | – | – | – | – |

| Structure (SMILES) | inhibition of growth at 5 µg/mL [1] | inhibition of growth at 5 µg/mL [2] | inhibition of growth at 5 µg/mL [3] | IC50 [4] | IC50 [5] | IC50 [6] | IC50 [7] |
| --- | --- | --- | --- | --- | --- | --- | --- |
| COc1cccc2c1C(=O)c1c(O)c3c(c(O)c1C2=O)C[C@@](O)(C(=O)CO)C[C@@H]3O[C@H]1C[C@H](N)[C@H](O)[C@H](C)O1 [DOXORUBICIN] | – | – | – | 0.23 µM | 0.488 µM | – | – |
| Fc1cccc(/C=N/Nc2cnc3ccccc3n2)c1 | 8.36% | 10.8% | 5.59% | – | – | – | – |
| Oc1cc(/C=N/Nc2cnc3ccccc3n2)cc(O)c1O | 37.8% | 14.9% | 12.8% | – | – | – | – |
| Clc1ccc(/C=N/Nc2cnc3ccccc3n2)c(Cl)c1 | 28.5% | 16.5% | 4.9% | – | – | – | – |
| COc1ccccc1/C=N/Nc1cnc2ccccc2n1 | 21.8% | 4.45% | 21% | – | – | – | – |
| Clc1cccc(/C=N/Nc2cnc3ccccc3n2)c1 | 33.2% | 0% | 0% | – | – | – | – |
| Oc1ccc(/C=N/Nc2cnc3ccccc3n2)cc1 | 39.4% | 20.2% | 67.3% | – | – | – | – |
| Oc1cccc(/C=N/Nc2cnc3ccccc3n2)c1O | 81.2% | 84% | 97.9% | 1.76 µM | 1.06 µM | 0.316 µM | 1.26 µM |
| Clc1cccc(/C=N/Nc2cnc3ccccc3n2)c1Cl | 84.3% | 97.5% | 100% | 7.01 µM | 6.19 µM | 10.8 µM | 6.21 µM |
| Oc1ccc(/C=N/Nc2cnc3ccccc3n2)cc1O | 47.6% | 69.4% | 46.3% | – | – | – | – |
| N#Cc1ccc(/C=N/Nc2cnc3ccccc3n2)cc1 | 16% | 31.6% | 50.9% | – | – | – | – |
| Oc1cccc(/C=N/Nc2cnc3ccccc3n2)c1 | 27.5% | 29.6% | 51.5% | – | – | – | – |
| COc1ccc(/C=N/Nc2cnc3ccccc3n2)c(O)c1 | 66.4% | 83.1% | 80.9% | 14.2 µM | 7.55 µM | 4.19 µM | 15.7 µM |
| COc1cccc(/C=N/Nc2cnc3ccccc3n2)c1 | 35.8% | 14.5% | 41.6% | – | – | – | – |
| Oc1ccccc1/C=N/Nc1cnc2ccccc2n1 | 61.5% | 77% | 95.4% | 4.94 µM | 3.47 µM | 0.819 µM | 2.31 µM |
| Cc1cccc(/C=N/Nc2cnc3ccccc3n2)c1 | 39.8% | 33.4% | 39.9% | – | – | – | – |
| Clc1ccc(/C=N/Nc2cnc3ccccc3n2)cc1Cl | 37.8% | 0.5% | 0% | – | – | – | – |
| Cc1ccccc1/C=N/Nc1cnc2ccccc2n1 | 46.4% | 28.7% | 17.8% | – | – | – | – |
| O=[N+]([O-])c1ccc(O)c(/C=N/Nc2cnc3ccccc3n2)c1 | 78.5% | 92.1% | 95.6% | 4.32 µM | 2.84 µM | 1.75 µM | 2.11 µM |
| O=[N+]([O-])c1cc(/C=N/Nc2cnc3ccccc3n2)ccc1Cl | 36.8% | 20.6% | 9% | – | – | – | – |
| Brc1cccc(/C=N/Nc2cnc3ccccc3n2)c1 | 14.2% | 0% | 0% | – | – | – | – |
| Brc1ccc(/C=N/Nc2cnc3ccccc3n2)cc1 | 33.5% | 23.2% | 18.2% | – | – | – | – |
| Clc1ccccc1/C=N/Nc1cnc2ccccc2n1 | 31.9% | 12.1% | 9.09% | – | – | – | – |
| CCOc1cccc(/C=N/Nc2cnc3ccccc3n2)c1 | 7.19% | 1.29% | 41.2% | – | – | – | – |
